Molecules are shown by their SMILES. Results filed as inconclusive are left out. Calls of active or inactive are those of the source.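 Rule for the calls: active = compounds whose fitted half-maximal growth inhibition concentration is at most ten times the top valid dose; inconclusive = flat curve with 30 to 70% inhibition, or poor fit; inactive = the rest.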

Consider 24 molecules from PubChem BioAssay AID493082 (Broad Institute, 2011).

Test system in the first test: not listed separately
The test can be described thus: antifungal activity on resistant C. albicans strain – Alamar Blue, 48 h, dry powder, dose response (AID 493082). Conditions: C. albicans CaCi-8 + fluconazole, Alamar Blue growth, 48 h; at 26 µM (top of the series). Put shortly:
(§1)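 Material: fluconazole-resistant Candida albicans strain CaCi-8 / Medium: defined RPMI 1640-based medium with MOPS, glucose, uridine / Reagent: fluconazole co-treatment at 8 µg/mL alongside compound / Schedule: 48 h compound exposure at 37 °C, 2 h dye step / Detection: Alamar Blue fluorescence, Ex 544/Em 590 nm / Evaluation: fungal growth, reduced fluorescence as inhibition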
In general terms: Alamar Blue is a resazurin reagent that responds to reducing activity.
In the case of `COC(=O)Cn1nc(-c2ccccc2)c2ccc(C(F)(F)F)cc21`, the activity change, negative = inhibition was -34.9% (inactive).

Turning to `O=C(Cn1c2ccccc2c2ccncc21)N1CCCCC1`, the activity change, negative = inhibition was -24.1% (inactive). Take `O=C(Cn1c2ccc(F)cc2c2nc3n(c(=O)c21)CCS3)N1CCCCC1`: the activity change, negative = inhibition was 12.2% (inactive). With `COC(=O)C(C)(C)n1nc(-c2ccccc2)c2ccccc21`, the activity change, negative = inhibition is -6.76% (inactive). On to `COC(=O)Cn1nc(-c2ccccc2)c2cccc(C(F)(F)F)c21`, for which the activity change, negative = inhibition was -12% (inactive). In the case of `CCCCn1nc(-c2ccccc2)c2ccccc21`, the activity change, negative = inhibition was 19.1% (inactive). As for `CCN(CC)C(=O)Cn1c2ccc(F)cc2c2nc3n(c(=O)c21)CCS3`, the activity change, negative = inhibition was 24.6% (inactive). Still for that read-out and setting: as for `O=C(O)Cn1nc(-c2ccccc2)c2ccccc21`, the figure is -8.51% (inactive).

Consider `O=C(Cn1nc(-c2ccccc2)c2ccccc21)OC1CCC1`, for which the activity change, negative = inhibition was -21.3% (inactive).

For the molecule `O=C(Cn1c2ccc(F)cc2c2nc3n(c(=O)c21)CCS3)N1CCCCCC1`, the activity change, negative = inhibition is 3.17% (inactive). The same measure, in the same setting: next, `O=C1OCCC1n1nc(-c2ccccc2)c2ccccc21` (centres undefined): -19.7% (inactive).

The next test has as its system C. albicans CaCi-8 + fluconazole, Alamar Blue growth, 48 h. The description is as above.
Conditions: not given
The procedure, abridged: as §1
In general, AC50 refers to the concentration giving half of the maximal activity seen. `CCN(CC)C(=O)Cn1c2ccccc2c2nc3n(c(=O)c21)CCS3`: the concentration at half-maximal activity (AC50) was 10 µM.

`COC(=O)Cn1nc(-c2ccccc2C)c2ccccc21`: the half-maximal activity concentration (AC50) is 8.07 µM.

For `COC(=O)Cn1nc(-c2cccc(F)c2)c2ccccc21`, the AC50 was 14 µM. Turning to `COC(=O)Cn1c(-c2ccccc2)nc2ccccc21`, the AC50 was 16.7 µM.

Consider `O=C(Cn1c2ccccc2c2nc3n(c(=O)c21)CCS3)N1CCCC1`, for which the AC50 was 3.83 µM. On to `O=C(Cn1c2ccccc2c2nc3n(c(=O)c21)CCS3)N1CCCCC1`, for which the AC50 is 4.91 µM. Still for that read-out and setting: as for `CC1CCN(C(=O)Cn2c3ccccc3c3nc4n(c(=O)c32)CCS4)CC1`, the figure is 2.06 µM. Regarding `O=C(Cn1c2ccccc2c2nc3n(c(=O)c21)CCS3)N1CCOCC1`, the AC50 is 7.67 µM.

In the case of `O=C(Cn1c2ccc(F)cc2c2nc3n(c(=O)c21)CCS3)N1CCCC1`, the half-maximal activity concentration (AC50) is 0.907 µM. On the same count and under the same terms, next, `COC(=O)Cn1nc(-c2ccccc2)c2ccccc21`: 2.33 µM; `COC(=O)Cn1nc(-c2ccc(C#N)cc2)c2ccccc21`: 20 µM. The same measure, in the same setting: as for `COC(=O)Cn1nc(-c2ccc(F)cc2)c2ccccc21`, the figure is 16.1 µM; as for `COC(=O)Cn1nc(I)c2ccccc21`, 18.8 µM.
